Results of several laboratories.
Protocols differ between the studies behind these lines.

With Cc1ccc2cncc(N3CCc4c(cc(Cn5ccnc5)cc4-c4cn(C)nc4C(F)(F)F)C3=O)c2c1 the half-life was 1.5 h (male CD-1 mouse, plasma; intravenous, 3 mg/kg).
The half-life of Cn1cnc2c(F)c(Nc3ccc(Br)cc3Cl)c(C(=O)NOCCO)cc21 is reported as 3.7 h (nude mouse, tumour; oral, 10 mg/kg, single dose, tumour-bearing).
CCc1cc(OC)c2nccc(N3CCc4c(cc(Cn5ccnc5)cc4-c4cn(C)nc4C(F)(F)F)C3=O)c2c1 has a half-life of 1.1 h (male CD-1 mouse, plasma; oral, 50 mg/kg).
For CC[C@H](C)[C@@H]1NC(=O)[C@@](C)(NC(=O)[C@H](CCCNC(=N)N)NC(=O)[C@H](CC(C)C)NC(=O)[C@@H](NC(=O)[C@H](CCC(N)=O)NC(=O)[C@H](CC(C)C)NC(C)=O)[C@@H](C)O)CCCC=CCCC[C@@](C)(C(=O)N[C@@H](CC(C)C)C(=O)N[C@@H](Cc2ccc3ccccc3c2)C(N)=O)NC(=O)[C@H](CCCNC(=N)N)NC(=O)[C@H](CCC(N)=O)NC1=O, the half-life was 1.4 h (male BALB/c mouse, plasma; intravenous, 5 mg/kg).
COc1ccc(C(O)COc2ccc(-c3csc(-c4ccc(OCC(O)c5ccc(OC)c(OC)c5)cc4)n3)cc2)cc1OC (stereo not shown) has a half-life of 3 h (C57BL/6 mouse, plasma; intravenous, 3 mg/kg).
CC(C)(C)c1ccc(O)c(CN(Cc2cc(C(C)(C)C)ccc2O)C2CCC(NC(N)=O)CC2)c1 (stereo not shown) gave a half-life of 2.4 h (male C57BL/6 mouse, plasma; intraperitoneal, 25 mg/kg, single dose).
The half-life of Cc1nc(-c2cnc(NC(C)C)n(C)c2=O)ccc1Oc1ccnc(-c2cnn(C)c2)c1 is reported as 15.3 h (female mouse, plasma; oral, 30 mg/kg, single dose).
CCc1ccc(Cc2cc([C@@H]3O[C@H](CO)[C@@H](O)[C@H](O)[C@H]3O)cc3c2CCC3)cc1 gave a half-life of 3 h (male C57BL/6 mouse, plasma; oral, 1 mg/kg).
With CN1CCC[C@H](CN2c3ccccc3Sc3ccccc32)C1.Cl the half-life was 4.37 h (mouse, plasma; oral, 64 mg/kg, single dose).
CC=Cc1ccc(O)c(OC)c1 has a half-life of 0.302 h (mouse, plasma; intranasal, 100 mg/kg).
